Laboratory results from ChEMBL document CHEMBL1649368, “Novel isatinyl thiosemicarbazones derivatives as potential molecule to combat HIV-TB co-infection” (Eur J Med Chem, 2011).
In brackets after ≈: the same amount, converted by molar mass.

Legend:
[1] = system: Human immunodeficiency virus 1; assay: Antiviral activity against HIV1 3B infected in human MT4 cells assessed as protection against virus-induced cytopathogenicity after 5 days by microtiter plate analysis; format: functional, organism-based; conditions: Human immunodeficiency virus 1, 3B, MT4, 120 h
In short: (§1)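 MT-4 cells were grown in RPMI-1640 DM with 10% heat-inactivated calf serum and gentamicin. HIV-1 IIIB (100 CCID50) or mock infection was run in parallel with compounds in triplicate, at 37 °C and 5% CO2 for 5 days. Viability was read by MTT spectrophotometry. EC50 was the 50% reduction in virus cytopathic effect; CC50 was the 50% loss of mock-infected cell viability.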

[2] = system: Mycobacterium tuberculosis; assay: Antimycobacterial activity against Mycobacterium tuberculosis H37Ra by agar dilution method; format: functional
In short: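 Log-phase MTB was tested by agar dilution on Middlebrook 7H11 with OADC, following NCCLS guidance. MIC was the lowest concentration giving complete growth inhibition, determined in triplicate.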

[3] = Cytotoxicity against human MT4 cells after 5 days by spectrophotometry; format: cell-based; in short: as §1

| SMILES | EC50 [1] [µM] | MIC [2] [µM] | CC50 at 120 h [3] [µM] |
| --- | --- | --- | --- |
| COc1c(N2CCN(CN3C(=O)/C(=N\NC(=S)NO)c4cc(C)ccc43)C(C)C2)c(F)cc2c(=O)c(C(=O)O)cn(C3CC3)c12 (centres undefined) | 11.1 | 0.63 (≈ 0.402 µg/mL) | 276 |
| CCn1cc(C(=O)O)c(=O)c2cc(F)c(N3CCN(CN4C(=O)/C(=N\NC(=S)NOC)c5cc(F)ccc54)C(C)C3)c(F)c21 (centres undefined) | 4.43 | 0.63 (≈ 0.398 µg/mL) | 178 |
| CCn1cc(C(=O)O)c(=O)c2cc(F)c(N3CCN(CN4C(=O)/C(=N\NC(=S)NO)c5cc(Cl)ccc54)CC3)cc21 | 27.2 | 1.3 (≈ 0.783 µg/mL) | 186 |
| CONC(=S)N/N=C1\C(=O)N(CN(C)C)c2ccc(F)cc21 | 37.8 | 9.62 (≈ 3.13 µg/mL) | 560 |
| Cc1ccnc2c1NC(=O)c1cccnc1N2C1CC1 [NEVIRAPINE] | 0.13 | – | 156 |
| CONC(=S)N/N=C1\C(=O)N(CN2CCN(c3ccccc3)CC2)c2ccc(Cl)cc21 | 17.7 | 13.6 (≈ 6.25 µg/mL) | 267 |
| Cc1ccc2c(c1)/C(=N/NC(=S)NO)C(=O)N2CN1CCOCC1 | 93.6 | 8.96 (≈ 3.13 µg/mL) | 572 |
| Cc1ccc2c(c1)/C(=N/NC(=S)NO)C(=O)N2CN(C)C | 113 | 81.3 (≈ 25 µg/mL) | 651 |
| O=C1/C(=N\NC(=S)NO)c2cc(Cl)ccc2N1CN1CCOCC1 | 35.1 | 6.11 (≈ 2.26 µg/mL) | 348 |
| COc1ccc(N2CCN(CN3C(=O)/C(=N\NC(=S)NO)c4cc(C)ccc43)CC2)cc1 | 15 | 13.8 (≈ 6.25 µg/mL) | 321 |
| CONC(=S)N/N=C1\C(=O)N(CN2CCOCC2)c2ccc(Cl)cc21 | 28.4 | 4.06 (≈ 1.56 µg/mL) | 322 |
| Cc1ccc2c(c1)/C(=N/NC(=S)NO)C(=O)N2CN1CCN(c2ccccc2)CC1 | 19.3 | 14.7 (≈ 6.25 µg/mL) | 420 |
| CCN(CC)CN1C(=O)/C(=N\NC(=S)NO)c2cc(C)ccc21 | 57.6 | 11.8 (≈ 3.97 µg/mL) | 534 |
| O=C1/C(=N\NC(=S)NO)c2cc(F)ccc2N1CN1CCOCC1 | 61.4 | 4.41 (≈ 1.56 µg/mL) | 465 |
| CCn1cc(C(=O)O)c(=O)c2cc(F)c(N3CCN(CN4C(=O)/C(=N\NC(=S)NOC)c5cc(C)ccc54)CC3)cc21 | 11.4 | 1.31 (≈ 0.78 µg/mL) | 238 |
| CONC(=S)N/N=C1\C(=O)N(CN2CCN(c3cc4c(cc3F)c(=O)c(C(=O)O)cn4C3CC3)CC2)c2ccc(F)cc21 | 11.4 | 0.31 (≈ 0.19 µg/mL) | 255 |
| O=C1/C(=N\NC(=S)NO)c2cc(Cl)ccc2N1CN1CCN(c2ccccc2)CC1 | 28.3 | 28.1 (≈ 12.5 µg/mL) | 273 |
| CN(C)CN1C(=O)/C(=N\NC(=S)NO)c2cc(F)ccc21 | 47.2 | 10.1 (≈ 3.13 µg/mL) | 599 |
| COc1ccc(N2CCN(CN3C(=O)/C(=N\NC(=S)NO)c4cc(F)ccc43)CC2)cc1 | 14.7 | 6.83 (≈ 3.13 µg/mL) | 260 |
| CONC(=S)N/N=C1\C(=O)N(CN2CCN(c3ccccc3)CC2)c2ccc(C)cc21 | 17.3 | 12.4 (≈ 5.42 µg/mL) | 276 |
| CONC(=S)N/N=C1\C(=O)N(CN(C)C)c2ccc(Cl)cc21 | 57.9 | 18.3 (≈ 6.25 µg/mL) | 552 |
| COc1c(N2CCN(CN3C(=O)/C(=N\NC(=S)NO)c4cc(Cl)ccc43)C(C)C2)c(F)cc2c(=O)c(C(=O)O)cn(C3CC3)c12 (centres undefined) | 15.3 | 1.19 (≈ 0.783 µg/mL) | 234 |
| CONC(=S)N/N=C1\C(=O)N(CN2CCN(c3cc4c(cc3F)c(=O)c(C(=O)O)cn4C3CC3)CC2)c2ccc(Cl)cc21 | 11 | 0.64 (≈ 0.402 µg/mL) | 143 |

| SMILES | EC50 [1] [µM] | MIC [2] [µM] | CC50 at 120 h [3] [µM] |
| --- | --- | --- | --- |
| CONC(=S)N/N=C1\C(=O)N(CN2CCN(c3c(F)cc4c(=O)c(C(=O)O)cn(C5CC5)c4c3OC)CC2C)c2ccc(Cl)cc21 (centres undefined) | 7.14 | 0.3 (≈ 0.202 µg/mL) | 164 |
| CN(C)CN1C(=O)/C(=N\NC(=S)NO)c2cc(Cl)ccc21 | 130 | 76.3 (≈ 25 µg/mL) | 610 |
| CONC(=S)N/N=C1\C(=O)N(CN2CCN(c3c(F)cc4c(=O)c(C(=O)O)cn(C5CC5)c4c3OC)CC2C)c2ccc(F)cc21 (centres undefined) | 1.88 | 0.15 (≈ 0.0984 µg/mL) | 171 |
| CONC(=S)N/N=C1\C(=O)N(CN2CCN(c3ccccc3)CC2)c2ccc(F)cc21 | 18.1 | 7.07 (≈ 3.13 µg/mL) | 227 |
| CCn1cc(C(=O)O)c(=O)c2cc(F)c(N3CCN(CN4C(=O)/C(=N\NC(=S)NO)c5cc(F)ccc54)CC3)cc21 | 18.4 | 1.33 (≈ 0.779 µg/mL) | 208 |
| CCn1cc(C(=O)O)c(=O)c2cc(F)c(N3CCN(CN4C(=O)/C(=N\NC(=S)NO)c5cc(Cl)ccc54)C(C)C3)c(F)c21 (centres undefined) | 23.2 | 1.23 (≈ 0.78 µg/mL) | 209 |
| COc1c(N2CCN(CN3C(=O)/C(=N\NC(=S)NO)c4cc(F)ccc43)C(C)C2)c(F)cc2c(=O)c(C(=O)O)cn(C3CC3)c12 (centres undefined) | 4.18 | 0.16 (≈ 0.103 µg/mL) | 206 |
| CCN(CC)CN1C(=O)/C(=N\NC(=S)NOC)c2cc(Cl)ccc21 | 58.4 | 16.9 (≈ 6.25 µg/mL) | 454 |
| CCN(CC)CN1C(=O)/C(=N\NC(=S)NOC)c2cc(F)ccc21 | 29.7 | 4.41 (≈ 1.56 µg/mL) | 490 |
| CCN(CC)CN1C(=O)/C(=N\NC(=S)NO)c2cc(F)ccc21 | 36.2 | 9.22 (≈ 3.13 µg/mL) | 521 |
| CONC(=S)N/N=C1\C(=O)N(CN(C)C)c2ccc(C)cc21 | 64.1 | 19.4 (≈ 6.25 µg/mL) | 622 |
| CONC(=S)N/N=C1\C(=O)N(CN2CCOCC2)c2ccc(C)cc21 | 45.1 | 4.29 (≈ 1.56 µg/mL) | 365 |
| CONC(=S)N/N=C1\C(=O)N(CN2CCN(c3ccc(OC)cc3)CC2)c2ccc(Cl)cc21 | 13.1 | 12.8 (≈ 6.25 µg/mL) | 221 |
| O=C1/C(=N\NC(=S)NO)c2cc(Cl)ccc2N1CN1CCN(c2ccc(Cl)cc2)CC1 | 11.1 | 13 (≈ 6.25 µg/mL) | 268 |
| O=C(O)c1cn(C2CC2)c2cc(N3CCN(CN4C(=O)/C(=N\NC(=S)NO)c5cc(Cl)ccc54)CC3)c(F)cc2c1=O | 33.4 | 2.54 (≈ 1.56 µg/mL) | 229 |
| CCn1cc(C(=O)O)c(=O)c2cc(F)c(N3CCN(CN4C(=O)/C(=N\NC(=S)NOC)c5cc(C)ccc54)C(C)C3)c(F)c21 (centres undefined) | 5.74 | 1.24 (≈ 0.778 µg/mL) | 156 |
| O=C1/C(=N\NC(=S)NO)c2cc(F)ccc2N1CN1CCN(c2ccccc2)CC1 | 19.6 | 7.3 (≈ 3.13 µg/mL) | 251 |
| CCN(CC)CN1C(=O)/C(=N\NC(=S)NO)c2cc(Cl)ccc21 | 121 | 70.3 (≈ 25 µg/mL) | 562 |
| COc1ccc(N2CCN(CN3C(=O)/C(=N\NC(=S)NO)c4cc(Cl)ccc43)CC2)cc1 | 21.3 | 13.2 (≈ 6.25 µg/mL) | 279 |
| CONC(=S)N/N=C1\C(=O)N(CN2CCN(c3ccc(OC)cc3)CC2)c2ccc(F)cc21 | 12.7 | 6.14 (≈ 2.9 µg/mL) | 276 |
| CCn1cc(C(=O)O)c(=O)c2cc(F)c(N3CCN(CN4C(=O)/C(=N\NC(=S)NOC)c5cc(Cl)ccc54)C(C)C3)c(F)c21 (centres undefined) | 9.26 | 1.2 (≈ 0.778 µg/mL) | 180 |
| CCn1cc(C(=O)O)c(=O)c2cc(F)c(N3CCN(CN4C(=O)/C(=N\NC(=S)NO)c5cc(C)ccc54)CC3)cc21 | 16.9 | 1.34 (≈ 0.779 µg/mL) | 327 |
